Reference: ChEMBL document CHEMBL4339192, “De Novo Designed Amphipathic α-Helical Antimicrobial Peptides Incorporating Dab and Dap Residues on the Polar Face To Treat the Gram-Negative Pathogen, Acinetobacter baumannii” (J Med Chem, 2019)
Values after ≈ are worked out from the molar mass of the structure shown. Where a SMILES comes first, the peptide text is derived from it. [ ]: non-standard residue; d: D form. Dab = NCC[C@H](N)C(=O)O

Tests used:
[1] = Therapeutic index, ratio of HC50 for human RBC to MIC for polymyxin B/colistin-resistant Acinetobacter baumannii M89951; type: toxicity; conditions: human red blood cells, read-out: TI
In short: (§1)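 T.I. = HC50/MIC. For HC50, peptide (quantified by amino acid analysis) was two-fold serially diluted over 12 concentrations up to 1000 μg/mL. It was incubated with 1% fresh human erythrocytes in PBS, pH 7.4, for 18 h at 37 °C. After 800g centrifugation, hemoglobin was read at 570 nm against water (100%) and no-peptide (0%) controls. HC50 came from a lysis-versus-concentration plot, average of 3 replicates.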

Acinetobacter baumannii [2] = test: Antibacterial activity against Acinetobacter baumannii isolate 963659 measured after 24 hrs by microtiter dilution method; type: functional; conditions: isolate 963659, 24 h
In short: (§2)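 Broth microdilution in Mueller-Hinton (MH) medium. […] Plates were incubated 24 h at 37 °C. MIC was the lowest peptide concentration that inhibited growth, based on three sets of replicates.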

Acinetobacter baumannii [3] = test: Antibacterial activity against Acinetobacter baumannii isolate 1035166 measured after 24 hrs by microtiter dilution method; type: functional; conditions: isolate 1035166, 24 h; in short: as §2
Acinetobacter baumannii [4] = test: Antibacterial activity against Acinetobacter baumannii isolate 1017395 measured after 24 hrs by microtiter dilution method; type: functional; conditions: isolate 1017395, 24 h; in short: as §2
Acinetobacter baumannii [5] = test: Antibacterial activity against Acinetobacter baumannii isolate 981650 measured after 24 hrs by microtiter dilution method; type: functional; conditions: isolate 981650, 24 h; in short: as §2
Acinetobacter baumannii [6] = test: Antibacterial activity against Acinetobacter baumannii isolate 968886 measured after 24 hrs by microtiter dilution method; type: functional; conditions: isolate 968886, 24 h; in short: as §2
Acinetobacter baumannii [7] = test: Antibacterial activity against Acinetobacter baumannii isolate 1007660 measured after 24 hrs by microtiter dilution method; type: functional; conditions: isolate 1007660, 24 h; in short: as §2
[8] = Therapeutic index, ratio of HC50 for human RBC to MIC for polymyxin B/colistin-resistant Acinetobacter baumannii M89941; type: toxicity; conditions: human red blood cells, read-out: TI; in short: as §1
Acinetobacter baumannii [9] = test: Antibacterial activity against Acinetobacter baumannii isolate 1018887 measured after 24 hrs by microtiter dilution method; type: functional; conditions: isolate 1018887, 24 h; in short: as §2
Acinetobacter baumannii [10] = test: Antibacterial activity against polymyxin B/colistin-resistant Acinetobacter baumannii M89953 measured after 24 hrs by microtiter dilution method; type: functional; conditions: M89953, 24 h; in short: as §2
[11] = Therapeutic index, ratio of HC50 for human RBC to MIC for polymyxin B/colistin-resistant Acinetobacter baumannii M89952; type: toxicity; conditions: human red blood cells, read-out: TI; in short: as §1
Acinetobacter baumannii [12] = test: Antibacterial activity against Acinetobacter baumannii isolate 964304 measured after 24 hrs by microtiter dilution method; type: functional; conditions: isolate 964304, 24 h; in short: as §2
Acinetobacter baumannii [13] = test: Antibacterial activity against Acinetobacter baumannii isolate 1010245 measured after 24 hrs by microtiter dilution method; type: functional; conditions: isolate 1010245, 24 h; in short: as §2
Acinetobacter baumannii [14] = test: Antibacterial activity against Acinetobacter baumannii isolate 965463 measured after 24 hrs by microtiter dilution method; type: functional; conditions: isolate 965463, 24 h; in short: as §2
Acinetobacter baumannii [15] = test: Antibacterial activity against Acinetobacter baumannii isolate 952654 measured after 24 hrs by microtiter dilution method; type: functional; conditions: isolate 952654, 24 h; in short: as §2
[16] = Hemolytic activity against human RBC measured after 18 hrs by spectrophotometric method; type: ADME, cell-based, Erythrocyte; conditions: human red blood cells (erythrocytes)
In short: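 Peptide (amount by amino acid analysis), two-fold serial dilutions at 12 concentrations up to 1000 μg/mL, with 1% human erythrocytes in PBS pH 7.4, 37 °C, 18 h. Unlysed cells removed by centrifugation (800g); hemoglobin read at 570 nm. Water-lysed cells = 100%, no-peptide cells = 0%. HC50 from plot of % lysis vs concentration (μM), average of 3 replicates.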

Acinetobacter baumannii [17] = test: Antibacterial activity against Acinetobacter baumannii isolate 1021371 measured after 24 hrs by microtiter dilution method; type: functional; conditions: isolate 1021371, 24 h; in short: as §2
[18] = Therapeutic index, ratio of HC50 for human RBC to MIC for polymyxin B/colistin-resistant Acinetobacter baumannii M89953; type: toxicity; conditions: human red blood cells, read-out: TI; in short: as §1
Acinetobacter baumannii [19] = test: Antibacterial activity against Acinetobacter baumannii isolate 1001611 measured after 24 hrs by microtiter dilution method; type: functional; conditions: isolate 1001611, 24 h; in short: as §2
Acinetobacter baumannii [20] = test: Antibacterial activity against Acinetobacter baumannii isolate 1010282 measured after 24 hrs by microtiter dilution method; type: functional; conditions: isolate 1010282, 24 h; in short: as §2
Acinetobacter baumannii [21] = test: Antibacterial activity against Acinetobacter baumannii isolate 1002956 measured after 24 hrs by microtiter dilution method; type: functional; conditions: isolate 1002956, 24 h; in short: as §2
Acinetobacter baumannii [22] = test: Antibacterial activity against polymyxin B/colistin-resistant Acinetobacter baumannii M89952 measured after 24 hrs by microtiter dilution method; type: functional; conditions: M89952, 24 h; in short: as §2
[23] = Therapeutic index, ratio of HC50 for human RBC to MIC for polymyxin B/colistin-resistant Acinetobacter baumannii M89963; type: toxicity; conditions: human red blood cells, read-out: TI; in short: as §1
Acinetobacter baumannii [24] = test: Antibacterial activity against polymyxin B/colistin-resistant Acinetobacter baumannii M89941 measured after 24 hrs by microtiter dilution method; type: functional; conditions: M89941, 24 h; in short: as §2
Acinetobacter baumannii [25] = test: Antibacterial activity against polymyxin B/colistin-resistant Acinetobacter baumannii M89955 measured after 24 hrs by microtiter dilution method; type: functional; conditions: M89955, 24 h; in short: as §2
Acinetobacter baumannii [26] = test: Antibacterial activity against Acinetobacter baumannii 649 measured after 24 hrs in presence of 25% human serum by microtiter dilution method; type: functional; conditions: Acinetobacter baumannii, 649, 24 h
In short: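 Blood strain 649 was tested by MH broth microdilution with and without 25% (v/v) human serum added to the medium. The test used a final inoculum of 5 × 10^5 cfu/mL and incubation at 37 °C. The ratio is the MIC in serum over the MIC in MH alone.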

Acinetobacter baumannii [27] = test: Antibacterial activity against Acinetobacter baumannii 649 measured after 24 hrs by microtiter dilution method; type: functional; conditions: Acinetobacter baumannii, 649, 24 h; in short: as §2
Acinetobacter baumannii [28] = test: Antibacterial activity against Acinetobacter baumannii isolate 961997 measured after 24 hrs by microtiter dilution method; type: functional; conditions: isolate 961997, 24 h; in short: as §2
Acinetobacter baumannii [29] = test: Antibacterial activity against polymyxin B/colistin-resistant Acinetobacter baumannii M89963 measured after 24 hrs by microtiter dilution method; type: functional; conditions: M89963, 24 h; in short: as §2
Acinetobacter baumannii [30] = test: Antibacterial activity against polymyxin B/colistin-resistant Acinetobacter baumannii M89949 measured after 24 hrs by microtiter dilution method; type: functional; conditions: M89949, 24 h; in short: as §2
Acinetobacter baumannii [31] = test: Antibacterial activity against Acinetobacter baumannii isolate 1035794 measured after 24 hrs by microtiter dilution method; type: functional; conditions: isolate 1035794, 24 h; in short: as §2
[32] = Therapeutic index, ratio of HC50 for human RBC to MIC for polymyxin B/colistin-resistant Acinetobacter baumannii M89955; type: toxicity; conditions: human red blood cells, read-out: TI; in short: as §1
Acinetobacter baumannii [33] = test: Antibacterial activity against polymyxin B/colistin-resistant Acinetobacter baumannii M89951 measured after 24 hrs by microtiter dilution method; type: functional; conditions: M89951, 24 h; in short: as §2
[34] = Therapeutic index, ratio of HC50 for human RBC to MIC for polymyxin B/colistin-resistant Acinetobacter baumannii M89949; type: toxicity; conditions: human red blood cells, read-out: TI; in short: as §1
Acinetobacter baumannii [35] = test: Antibacterial activity against Acinetobacter baumannii isolate 9383370 measured after 24 hrs by microtiter dilution method; type: functional; conditions: isolate 9383370, 24 h; in short: as §2
Acinetobacter baumannii [36] = test: Antibacterial activity against Acinetobacter baumannii isolate 977751 measured after 24 hrs by microtiter dilution method; type: functional; conditions: isolate 977751, 24 h; in short: as §2
Acinetobacter baumannii [37] = test: Antibacterial activity against Acinetobacter baumannii isolate 963618 measured after 24 hrs by microtiter dilution method; type: functional; conditions: isolate 963618, 24 h; in short: as §2

CC(=O)N[C@H](CCCCN)C(=O)N[C@H](CC(C)C)C(=O)N[C@@H](CCN)C(=O)N[C@H](CO)C(=O)N[C@H](CC(C)C)C(=O)N[C@H](CC(C)C)C(=O)N[C@@H](CCN)C(=O)N[C@@H](C(=O)N[C@H](CC(C)C)C(=O)N[C@H](CO)C(=O)N[C@@H](CCN)C(=O)N[C@H](C)C(=O)N[C@H](CCCCN)C(=O)N[C@H](C)C(=O)N[C@H](C)C(=O)N[C@H](CCCCN)C(=O)N[C@H](CC(C)C)C(=O)N[C@@H](CCN)C(=O)N[C@@H](C(=O)N[C@H](CC(C)C)C(=O)N[C@H](CC(C)C)C(=O)N[C@@H](CCN)C(=O)N[C@H](C)C(=O)N[C@H](CC(C)C)C(=O)N[C@H](CO)C(=O)N[C@H](CO)C(N)=O)[C@H](C)O)[C@H](C)O (Ac-[dK][dL][Dab][dS][dL][dL][Dab][dT][dL][dS][Dab][dA][dK][dA][dA][dK][dL][Dab][dT][dL][dL][Dab][dA][dL][dS][dS]-NH2)
selectivity ratio [1]: > 1010
MIC (Acinetobacter baumannii [2]): 0.7 µM (≈ 1.88 µg/mL)
MIC (Acinetobacter baumannii [3]): 0.7 µM (≈ 1.88 µg/mL)
MIC (Acinetobacter baumannii [4]): 0.7 µM (≈ 1.88 µg/mL)
MIC (Acinetobacter baumannii [5]): 0.4 µM (≈ 1.07 µg/mL)
MIC (Acinetobacter baumannii [6]): 0.7 µM (≈ 1.88 µg/mL)
MIC (Acinetobacter baumannii [7]): 0.4 µM (≈ 1.07 µg/mL)
selectivity ratio [8]: > 1010
MIC (Acinetobacter baumannii [9]): 0.7 µM (≈ 1.88 µg/mL)
MIC (Acinetobacter baumannii [10]): 1.4 µM (≈ 3.76 µg/mL)
selectivity ratio [11]: > 1010
MIC (Acinetobacter baumannii [12]): 0.7 µM (≈ 1.88 µg/mL)
MIC (Acinetobacter baumannii [13]): 0.4 µM (≈ 1.07 µg/mL)
MIC (Acinetobacter baumannii [14]): 0.7 µM (≈ 1.88 µg/mL)
MIC (Acinetobacter baumannii [15]): 0.4 µM (≈ 1.07 µg/mL)
HC50 at 18 h [16]: > 708 µM
MIC (Acinetobacter baumannii [17]): 0.4 µM (≈ 1.07 µg/mL)
selectivity ratio [18]: > 1010
MIC (Acinetobacter baumannii [19]): 0.4 µM (≈ 1.07 µg/mL)
MIC (Acinetobacter baumannii [20]): 0.7 µM (≈ 1.88 µg/mL)
MIC (Acinetobacter baumannii [21]): 0.4 µM (≈ 1.07 µg/mL)
MIC (Acinetobacter baumannii [22]): 0.7 µM (≈ 1.88 µg/mL)
selectivity ratio [23]: > 1010
MIC (Acinetobacter baumannii [24]): 0.4 µM (≈ 1.07 µg/mL)
MIC (Acinetobacter baumannii [25]): 0.7 µM (≈ 1.88 µg/mL)
MIC (Acinetobacter baumannii [26]): 0.7 µM
MIC (Acinetobacter baumannii [27]): 0.4 µM (≈ 1.07 µg/mL)
MIC (Acinetobacter baumannii [28]): 1.5 µM (≈ 4.03 µg/mL)
MIC (Acinetobacter baumannii [29]): 0.7 µM (≈ 1.88 µg/mL)
MIC (Acinetobacter baumannii [30]): 0.7 µM (≈ 1.88 µg/mL)
MIC (Acinetobacter baumannii [31]): 0.7 µM (≈ 1.88 µg/mL)
selectivity ratio [32]: > 1010
MIC (Acinetobacter baumannii [33]): 0.7 µM (≈ 1.88 µg/mL)
selectivity ratio [34]: > 1010
MIC (Acinetobacter baumannii [35]): 0.7 µM (≈ 1.88 µg/mL)
MIC (Acinetobacter baumannii [36]): 0.7 µM (≈ 1.88 µg/mL)
MIC (Acinetobacter baumannii [37]): 0.4 µM (≈ 1.07 µg/mL)
